Activity calls are given as the source filed them. The rule behind the calls is not given here.
How the values were obtained:
[1] = tested on: PC-3; experiment: Growth inhibition of human PC3 cells after 72 hrs by MTT assay; type: functional, cell-based; conditions: PC-3, 72 h
Procedure, shortened: (§1)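 MTT colorimetric growth assay. Cells are seeded at 10,000–40,000 cells/mL depending on cell type and allowed to plate for 24 h, then cultured 72 h with or without compound. Formazan from mitochondrial MTT reduction is read spectrophotometrically at 570 nm (reference 630 nm). IC50 is the growth-inhibitory concentration.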

[2] = Growth inhibition of human U373 cells after 72 hrs by MTT assay; type: functional, cell-based, U-373MG ATCC; conditions: U373 MG; procedure, shortened: as §1
[3] = Growth inhibition of human OE21 cells after 72 hrs by MTT assay; type: functional, cell-based; conditions: OE21, 72 h; procedure, shortened: as §1
[4] = tested on: SK-MEL; experiment: Growth inhibition of human SK-MEL cells after 72 hrs by MTT assay; type: functional, cell-based; procedure, shortened: as §1
[5] = tested on: A549; experiment: Growth inhibition of human A549 cells after 72 hrs by MTT assay; type: functional, cell-based; conditions: A549, 72 h; procedure, shortened: as §1
[6] = tested on: MCF7; experiment: Growth inhibition of human MCF7 cells after 72 hrs by MTT assay; type: functional, cell-based; conditions: MCF7, 72 h; procedure, shortened: as §1
[7] = tested on: U-373MG ATCC; experiment: Anticancer activity against human U373 cells assessed as reduction in cell proliferation at 10 uM for 3 days by quantitative video microscopy relative to control; type: functional, cell-based
Procedure, shortened: (§2)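 U373 glioblastoma cells filmed by computer-assisted phase-contrast (quantitative videomicroscopy) over three days of culture with or without compound. Cell population growth is judged from morphology: reduced proliferation is taken as cytostatic effect, direct cell killing as cytotoxic effect, and round-shaped cells as cell death. Comparison is against untreated control.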

[8] = tested on: U-373MG ATCC; experiment: Anticancer activity against human U373 cells assessed as cell death at 10 uM for 3 days by quantitative video microscopy; type: functional, cell-based; procedure, shortened: as §2
[9] = tested on: U-373MG ATCC; experiment: Cytostatic activity against human U373 cells assessed as increase in mitosis duration at 10 uM after 3 days by quantitative video microscopy relative to control; type: functional, cell-based
Procedure, shortened: (§3)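 Human U373 glioblastoma cultures are recorded by quantitative videomicroscopy with or without compound. In-house software scores mitosis duration (min) and mitosis number, with number normalized to initial cell count at t = 0 h. Values are compared with untreated control.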

[10] = tested on: U-373MG ATCC; experiment: Anticancer activity against human U373 cells assessed as cell death at 5 uM for 3 days by quantitative video microscopy; type: functional, cell-based; procedure, shortened: as §2
[11] = tested on: U-373MG ATCC; experiment: Anticancer activity against human U373 cells assessed as reduction in cell proliferation at 5 uM for 3 days by quantitative video microscopy relative to control; type: functional, cell-based; procedure, shortened: as §2
[12] = tested on: U-373MG ATCC; experiment: Cytostatic activity against human U373 cells assessed as decrease in mitosis duration at 5 uM after 3 days by quantitative video microscopy relative to control; type: functional, cell-based; procedure, shortened: as §3

IC50 [1] [µM]	IC50 [4] [µM]	IC50 [5] [µM]	IC50 [6] [µM]	SMILES	IC50 [2] [µM]	IC50 [3] [µM]	Activity [7]	Activity [8]	Activity [9]	Activity [10]	Activity [11]	Activity [12]
29	40	40	29	COc1ccc(C2CC2c2nnc3c4ccccc4cnn23)cc1 (stereo not drawn)	28	26	–	–	–	–	–	–
8	72	45	9	CC(C)=CCC/C(C)=C/COc1ccc(C2CC2c2nnc3c4ccccc4cnn23)cc1 (stereo not drawn)	63	5	–	–	–	–	–	–
44	81	10	34	O=C(NNC(=O)C1CC1c1ccc(OCC(F)(F)F)cc1)c1ccncc1 (stereo not drawn)	19	31	–	–	–	–	–	–
> 100	–	78	–	CC(C)=CCC/C(C)=C/COc1ccc(C2CC2C(=O)NNC(=O)c2ccncc2)cc1 (stereo not drawn)	84	–	–	–	–	–	–	–
> 100	–	> 100	–	CC(C)=CCOc1ccc(C2CC2C(=O)NNC(=O)c2ccncc2)cc1 (stereo not drawn)	> 100	–	–	–	–	–	–	–
> 100	–	66	–	CCOc1ccc(C2CC2c2nnc3c4ccccc4cnn23)cc1 (stereo not drawn)	44	–	–	–	–	–	–	–
> 100	–	56	–	O=C(NNC(=O)C1CC1c1ccc(OC(F)(F)F)cc1)c1ccncc1 (stereo not drawn)	37	–	–	–	–	–	–	–
67	29	48	8	O=C(NNc1nncc2ccccc12)C1CC1c1ccc(OCC(F)(F)F)cc1 (stereo not drawn)	25	17	–	–	–	–	–	–
92	29	87	54	O=C(NNc1nncc2ccccc12)C1CC1c1ccc(OC(F)(F)F)cc1 (stereo not drawn)	85	42	–	–	–	–	–	–
> 100	–	> 100	–	COc1ccc(C2CC2C(=O)NNC(=O)c2ccncc2)cc1 (stereo not drawn)	> 100	–	–	–	–	–	–	–
38	29	64	37	FC(F)(F)COc1ccc(C2CC2c2nnc3c4ccccc4cnn23)cc1 (stereo not drawn)	58	9	–	–	–	–	–	–
49	57	37	37	FC(F)(F)Oc1ccc(C2CC2c2nnc3c4ccccc4cnn23)cc1 (stereo not drawn)	37	30	–	–	–	–	–	–
24	25	36	23	CC(C)=CCC/C(C)=C/COc1ccc(C2CC2C(=O)NNc2nncc3ccccc23)cc1 (stereo not drawn)	9	9	Active	inactive	Active	–	–	–
> 100	–	43	–	CCOc1ccc(C2CC2C(=O)NNC(=O)c2ccncc2)cc1 (stereo not drawn)	63	–	–	–	–	–	–	–
81	67	82	69	CC(C)=CCOc1ccc(C2CC2C(=O)NNc2nncc3ccccc23)cc1 (stereo not drawn)	81	38	–	–	–	–	–	–
22	26	56	19	CC(C)=CCOc1ccc(C2CC2c2nnc3c4ccccc4cnn23)cc1 (stereo not drawn)	4	8	–	–	–	inactive	Active	Active
64	68	96	72	COc1ccc(C2CC2C(=O)NNc2nncc3ccccc23)cc1 (stereo not drawn)	83	48	–	–	–	–	–	–
94	–	> 100	–	CCOc1ccc(C2CC2C(=O)NNc2nncc3ccccc23)cc1 (stereo not drawn)	91	–	–	–	–	–	–	–

— ChEMBL document CHEMBL1156155, “Synthesis and anticancer activity evaluation of 2(4-alkoxyphenyl)cyclopropyl hydrazides and triazolo phthalazines” (Bioorg Med Chem, 2010)
